Active and inactive are the calls of the source. No cut-off for these calls is given here.
Experiments:
[1] = target: Rhodesain (Trypanosoma brucei rhodesiense, UniProt Q95PM0); assay: Inhibition of Trypanosoma brucei rhodesiense rhodesain using Cbz-Phe-Arg-AMC as substrate by fluorimetric method
Method in brief: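 Fluorescence-based protease assay. IC50 was converted to Ki by the Cheng-Prusoff equation. Values are the average of two measurements, each run in duplicate.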

[2] = Selectivity index, ratio of IC50 for rat L6 cells to IC50 for bloodstream form of Trypanosoma brucei rhodesiense STIB 900; type: toxicity; conditions: for selectivity ratio: L6 cells, read-out: Ratio IC50
Method in brief: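 Ratio of L6 cell IC50 to T. b. rhodesiense STIB900 trypomastigote IC50.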

[3] = test system: L6; assay: Cytotoxicity against rat L6 cells after 72 hrs by Alamar blue assay; type: cell-based
Method in brief: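 Rat skeletal myoblast L6 cells, growth inhibition; IC50 as average of at least 2 measurements.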

[4] = test system: Trypanosoma brucei rhodesiense; assay: Antitrypanosomal activity against bloodstream form of Trypanosoma brucei rhodesiense STIB 900 assessed as parasite growth inhibition after 72 hrs by Alamar blue assay; type: functional
Method in brief: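 T. b. rhodesiense STIB900 bloodstream trypomastigotes; cell-growth inhibition read by Alamar blue; IC50 as average of at least 2 measurements.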

[5] = target: Procathepsin L (Homo sapiens, UniProt P07711); assay: Inhibition of human CatL using Cbz-Phe-Arg-AMC as substrate measured over 30 mins by fluorimetric method
Chain of Procathepsin L (P07711 whole entry): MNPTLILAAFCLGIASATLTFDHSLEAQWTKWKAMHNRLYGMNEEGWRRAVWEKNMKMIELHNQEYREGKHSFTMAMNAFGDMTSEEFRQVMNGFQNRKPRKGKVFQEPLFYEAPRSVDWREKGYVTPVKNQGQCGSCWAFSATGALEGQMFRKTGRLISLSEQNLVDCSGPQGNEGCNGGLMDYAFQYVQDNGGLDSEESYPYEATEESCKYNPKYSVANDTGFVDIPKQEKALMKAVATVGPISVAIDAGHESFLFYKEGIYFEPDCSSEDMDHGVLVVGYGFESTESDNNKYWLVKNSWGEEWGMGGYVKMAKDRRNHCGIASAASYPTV

[6] = Selectivity index, ratio of Ki for human CatL to Ki for Trypanosoma brucei rhodesiense rhodesain
Method in brief: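 Ki from IC50 via Cheng–Prusoff in fluorescence-based protease assay; index = Ki(hCatL)/Ki(RD); Ki as average of two measurements, each in duplicate.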

[7] = test system: MDR1; assay: Efflux ratio of permeability across pig LLC-PK1 cells expressing human MDR1 at 1 uM after 3.5 hrs by LC-MS/MS analysis; type: ADME, cell-based, Sus scrofa
Method in brief: (§1)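 Porcine kidney LLC-PK1 cells stably transfected with human ABCB1 (MDR1) or mouse Abcb1a (Mdr1a). Cells were grown with 10% FCS and 100 ng/mL colchicine and seeded on permeable inserts, then assayed on day 4. Compound was added at 1 μM to the apical or basolateral side, and transport was run in both directions in triplicate at 37 °C, 5% CO2. Donor and receiver were sampled at 3.5 h and quantified by LC–MS/MS. Lucifer yellow was used as the monolayer tightness control.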

[8] = test system: Trypanosoma brucei brucei; assay: Antitrypanosomal activity against Trypanosoma brucei brucei TC 221 assessed as parasite growth inhibition after 72 hrs by Alamar blue assay; type: functional; conditions: TC 221, 72 h
[9] = test system: Mdr1a; assay: Efflux ratio of permeability across pig LLC-PK1 cells expressing mouse Mdr1a at 1 uM after 3.5 hrs by LC-MS/MS analysis; type: ADME, cell-based, Sus scrofa; method in brief: as §1
[10] = test system: Trypanosoma brucei rhodesiense; assay: Antitrypanosomal activity against bloodstream form of Trypanosoma brucei rhodesiense STIB 900 assessed as parasite growth inhibition incubated for 24 to 48 hrs followed by 72 hrs recovery by Alamar blue assay; type: functional
[11] = target: Rhodesain (Trypanosoma brucei rhodesiense) (UniProt Q95PM0); assay: Inhibition of Trypanosoma brucei rhodesiense rhodesain at 20 uM using Cbz-Phe-Arg-AMC as substrate by fluorimetric method relative to control
Chain of Rhodesain (Trypanosoma brucei rhodesiense) (Q95PM0 1-450): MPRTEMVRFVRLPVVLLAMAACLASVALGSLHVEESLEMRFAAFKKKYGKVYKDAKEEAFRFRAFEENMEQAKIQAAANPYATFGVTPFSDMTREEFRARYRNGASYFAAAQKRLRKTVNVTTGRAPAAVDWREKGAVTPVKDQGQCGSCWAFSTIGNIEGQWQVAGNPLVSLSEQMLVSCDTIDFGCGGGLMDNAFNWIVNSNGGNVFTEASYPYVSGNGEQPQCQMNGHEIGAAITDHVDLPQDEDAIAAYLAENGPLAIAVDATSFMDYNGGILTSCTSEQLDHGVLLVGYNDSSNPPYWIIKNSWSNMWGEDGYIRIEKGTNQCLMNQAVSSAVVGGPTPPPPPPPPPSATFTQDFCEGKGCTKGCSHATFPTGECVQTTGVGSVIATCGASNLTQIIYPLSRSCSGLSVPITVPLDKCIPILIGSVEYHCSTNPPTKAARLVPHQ

[12] = Drug uptake in bloodstream form of Trypanosoma brucei rhodesiense STIB 900 infected NMRI mouse blood at 25 mg/kg, ip bid administered for 4 consecutive days starting 3 days post infection measured at 1 hr post last dose; type: ADME, organism-based; conditions: read-out: Drug uptake
[13] = test system: Trypanosoma brucei rhodesiense; assay: Antitrypanosomal activity against bloodstream form of Trypanosoma brucei rhodesiense STIB 900 infected in NMRI mouse assessed as reduction of parasitemia at 25 mg/kg, ip bid administered for 4 consecutive days starting 3 days post infection measured 24 hrs post last dose; type: functional, organism-based
Method in brief: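 Mice infected with T. b. rhodesiense STIB900 (acute model); dosing from day 3 post-infection on four consecutive days, 25 mg kg⁻¹ i.p. twice daily, 0.1 mL/10 g; three infected-untreated controls; parasitaemia monitored by tail-snip blood smears twice weekly for two weeks, then weekly to day 60; relapse day recorded post-infection.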

[14] = Drug uptake in bloodstream form of Trypanosoma brucei rhodesiense STIB 900 infected NMRI mouse blood at 25 mg/kg, ip bid administered for 4 consecutive days starting 3 days post infection measured at 16 hrs post last dose; type: ADME, organism-based; conditions: read-out: Drug uptake
[15] = Drug uptake in bloodstream form of Trypanosoma brucei rhodesiense STIB 900 infected NMRI mouse blood at 25 mg/kg, ip bid administered for 4 consecutive days starting 3 days post infection measured at 4 hrs post last dose; type: ADME, organism-based; conditions: read-out: Drug uptake
[16] = Trypanosoma brucei, STIB 900, 72 h

Chain of Rhodesain (Q95PM0 whole entry): as the sequence (Q95PM0 1-450) above

| SMILES | Ki [1] [nM] | IC50 ([3]; Rattus norvegicus, L6, 72 h) [nM] | IC50 [4, 16] [nM] | Ki [5] [nM] | Ratio Ki [6] | selectivity ratio [2] | also measured |
| --- | --- | --- | --- | --- | --- | --- | --- |
| N#CC1(NC(=O)[C@@H]2Cc3ccc(c(Cl)c3)OCC#CCOc3c(F)cc(F)cc3C(=O)N2)CC1 (single isomer, unassigned; atropisomer 1) [listing 1 of 2 here] | 80.6 | 45600 | 8 | 24.1 | – | – | Ratio IC50 [2]: 5700 |
| N#CC1(NC(=O)[C@@H]2Cc3ccc(c(Cl)c3)OC/C=C/COc3cc4ccccc4cc3C(=O)N2)CC1 (mixture of isomers) | 1 | 43800 | 0.5 | 1.2 | 1.2 | 87600 | – |
| N#CC1(NC(=O)[C@@H]2Cc3ccc(c(Cl)c3)OCC#CCOc3c(F)cc(F)cc3C(=O)N2)CC1 (single isomer, unassigned; atropisomer 2) [listing 1 of 2 here] | – | – | – | – | 0.3 | – | – |
| N#CC1(NC(=O)[C@@H]2Cc3ccc(c(Cl)c3)OCCCCOc3cc4c(cc3C(=O)N2)CCCC4)CC1 | 26 | – | – | 3 | – | – | efflux ratio at 3.5 h, 1 µM [7]: 26; IC50 [8]: 1 nM; efflux ratio at 3.5 h, 1 µM [9]: 38 |
| N#CC1(NC(=O)[C@@H]2Cc3ccc(c(-c4cccnc4)c3)OCCCCOc3ccccc3C(=O)N2)CC1 | 837 | > 100000 | 1930 | 997 | 1.2 | – | – |
| N#CC1(NC(=O)[C@@H]2Cc3ccc(c(Cl)c3)OCC#CCOc3c(F)cc(F)cc3C(=O)N2)CC1 (single isomer, unassigned; atropisomer 2) [listing 2 of 2 here] | 4.8 | – | – | 1.2 | – | – | Ratio IC50 [2]: 11775; IC50 ([3]; l6): 47100 nM; IC50 [4]: 4 nM |
| N#CC1(NC(=O)[C@@H]2Cc3ccc(c(-c4cccnc4)c3)OCCCCOc3cc(C(F)(F)F)ccc3C(=O)N2)CC1 | 751 | 72200 | 18 | 824 | 1.1 | 4010 | – |
| N#CC1(NC(=O)[C@@H]2Cc3ccc(c(Cl)c3)OC/C=C/CCn3nc(cc3C3CC3)C(=O)N2)CC1 | 17.2 | 60600 | 5 | 2.5 | 0.1 | 12100 | growth inhibition (GI) [10]: Active |
| N#CC1(NC(=O)[C@@H]2Cc3ccc(c(Cl)c3)OC/C=C/COc3ccccc3C(C(F)(F)F)N2)CC1 (some centres undefined) | 258 | – | 9500 | 443 | – | – | – |
| CS(=O)(=O)c1ccc2c(c1)C(=O)N[C@H](C(=O)NC1(C#N)CC1)Cc1ccc(c(Cl)c1)OC[C@H]1O[C@@H]1CO2 (mixture of isomers) | 135 | 84700 | 16900 | 4.6 | 0.03 | 5 | – |
| N#CC1(NC(=O)[C@@H]2Cc3ccc(c(Cl)c3)OC/C=C/CCn3nc(cc3-c3ccccc3)C(=O)N2)CC1 | 5.2 | 40000 | 0.6 | 55.7 | 11 | 66700 | – |
| CC(C)(C)c1cc2nn1CC/C=C/COc1ccc(cc1Cl)C[C@@H](C(=O)NC1(C#N)CC1)NC2=O | 18 | 38500 | 0.6 | 2.3 | 0.1 | 64200 | – |
| Cc1cc2nn1CC/C=C/COc1ccc(cc1Cl)C[C@@H](C(=O)NC1(C#N)CC1)NC2=O (mixture of isomers) | 52.4 | > 100000 | 6 | 40.3 | 0.8 | – | – |
| N#CC1(NC(=O)[C@@H]2Cc3ccc(c(Cl)c3)OC/C=C/Cn3c(=O)c(cc4cc(Cl)ccc43)C(=O)N2)CC1 (mixture of isomers) | 299 | 16200 | 8 | 274 | 0.9 | 2020 | – |
| N#CC1(NC(=O)[C@@H]2Cc3ccc(c(Cl)c3)OC/C=C/COc3cc(-c4ccc(Cl)nc4)ccc3C(=O)N2)CC1 (mixture of isomers) | 3 | 6490 | 338 | 7.3 | 2.4 | 19 | – |
| N#CC1(NC(=O)[C@@H]2Cc3ccc(c(Cl)c3)OC/C=C/COc3cc(-c4cnn(C(F)F)c4)ccc3C(=O)N2)CC1 (mixture of isomers) | 5.4 | 44300 | 336 | 7.4 | 1.4 | 132 | – |
| N#CC1(NC(=O)[C@@H]2Cc3ccc(c(Cl)c3)OCC#CCOc3c(F)cc(F)cc3C(=O)N2)CC1 (single isomer, unassigned; atropisomer 1) [listing 2 of 2 here] | – | – | – | – | 0.3 | – | – |
| Cn1cc(-c2cc3ccc2OCCCCOc2cc(C(F)(F)F)ccc2C(=O)N[C@H](C(=O)NC2(C#N)CC2)C3)cn1 | 870 | > 100000 | 19 | 676 | 0.8 | – | – |
| N#CC1(NC(=O)[C@@H]2Cc3ccc(c(-c4cc[nH]n4)c3)OCCCCOc3cc(C(F)(F)F)ccc3C(=O)N2)CC1 | – | > 100000 | 140 | 1360 | – | – | inhibition [11]: 45% |
| N#CC1(NC(=O)[C@@H]2Cc3ccc(c(Cl)c3)OC/C=C/Cn3cccc(c3=O)C(=O)N2)CC1 | > 20000 | > 100000 | 47800 | > 20000 | – | – | – |
| N#CC1(NC(=O)[C@@H]2Cc3ccc(c(I)c3)OC/C=C/COc3cc(C(F)(F)F)ccc3C(=O)N2)CC1 (mixture of isomers) | 8.7 | 30200 | 300 | 5.6 | 0.6 | 101 | – |
| CS(=O)(=O)c1ccc2c(c1)C(=O)N[C@H](C(=O)NC1(C#N)CC1)Cc1ccc(c(Cl)c1)OC/C=C/CO2 | 6.1 | > 100000 | 332 | 3.7 | 0.6 | – | – |
| N#CC1(NC(=O)[C@@H]2Cc3ccc(c(I)c3)OC/C=C/COc3ccccc3C(=O)N2)CC1 | 2.5 | – | – | – | – | – | – |
| N#CC1(NC(=O)[C@@H]2Cc3ccc(c(Cl)c3)OC/C=C/COc3ccc(-c4ccc(F)cc4)cc3C(=O)N2)CC1 (mixture of isomers) | 2 | 45300 | 347 | 15.5 | 7.8 | 131 | – |
| N#CC1(NC(=O)[C@@H]2Cc3ccc(c(Cl)c3)OC/C=C/COc3c(F)cc(F)cc3C(=O)N2)CC1 | – | – | – | – | – | – | growth inhibition (GI) [10]: Active |
| N#CC1(NC(=O)[C@@H]2Cc3ccc(c(-c4cc[nH]n4)c3)OCCCCOc3ccccc3C(=O)N2)CC1 | 1090 | 86500 | 1230 | 1110 | 1 | 70 | – |
| CSc1ccc2c(c1)C(=O)N[C@H](C(=O)NC1(C#N)CC1)Cc1ccc(c(Cl)c1)OC/C=C/CO2 | – | – | – | – | – | – | concentration at 1 h [12]: 951 ng/mL; Activity [13]: inactive; concentration at 16 h [14]: < 10 ng/mL; concentration at 4 h [15]: 66.4 ng/mL |
| N#CC1(NC(=O)[C@@H]2Cc3ccc(c(Cl)c3)OC/C=C/COc3cc(C(F)(F)F)ccc3C(=O)N2)CC1 | 20.2 | 37000 | 2 | 2.4 | 0.1 | 18500 | growth inhibition (GI) [10]: Active |
| N#CC1(NC(=O)[C@@H]2Cc3ccc(c(I)c3)OCCCCOc3cc(C(F)(F)F)ccc3C(=O)N2)CC1 | 57.4 | 56800 | 30 | 5.8 | 0.1 | 1890 | – |
| N#CC1(NC(=O)[C@@H]2Cc3ccc(c(-c4cncnc4)c3)OCCCCOc3cc(C(F)(F)F)ccc3C(=O)N2)CC1 | > 20000 | > 100000 | 509 | 6390 | – | – | – |

— ChEMBL document CHEMBL4043299, “Repurposing a Library of Human Cathepsin L Ligands: Identification of Macrocyclic Lactams as Potent Rhodesain and Trypanosoma brucei Inhibitors” (J Med Chem, 2018)
